Source: ChEMBL document CHEMBL3808283, “Biological Characterization and in Vivo Assessment of the Activity of a New Synthetic Macrocyclic Antifungal Compound” (J Med Chem, 2016)
≈ marks a conversion by molar mass, not a printed value. Calls of active or inactive are those of the source. The calls are words filed in the database; no cut-off is given here.

Columns and labels:
[1] = system: Candida parapsilosis; assay: Antifungal activity against Candida parapsilosis 64E measured at 72 hrs by broth dilution assay; assay type: functional; settings: Lodderomyces parapsilosis
How it was run: (§1)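 EUCAST broth microdilution, including the update for non-fermenting yeasts (Cryptococcus, Geotrichum), on clinical and reference yeast isolates. Incubated at 37 °C and read at 24, 48 and 72 h. MIC taken as the lowest concentration with no visible growth. For Cryptococcus and Geotrichum, MICs were read only once growth was visible in the control row.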

[2] = system: Candida albicans; assay: Antifungal activity against fluconazole-susceptible Candida albicans ATCC 90028 in immunocompetent Balb/c mouse candidiasis model assessed as reduction in CFU count in kidney at 20 to 40 mg/kg/day, ip regime measured on day 7 post infection; assay type: functional, organism-based
How it was run: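 Immunocompetent BALB/c mice, 10 per strain group, injected in the lateral tail vein with 7 × 10^4 CFU of C. albicans in 200 µL sterile saline. Compound given ip daily, 100 µL of 0.1 mg/mL in DMSO/PEG 400 2:1; fluconazole control ip at 8 mg/kg/day. On day 7, spleen and kidneys were excised, weighed and homogenized in saline, then plated on YPD agar for 2 days at 30 °C. Read-out CFU/g; Wilcoxon rank-sum test, P<0.05.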

[3] = system: Pichia kudriavzevii; assay: Antifungal activity against Candida krusei 193T measured at 72 hrs by broth dilution assay; assay type: functional; how it was run: as §1
[4] = system: Candida albicans; assay: Antifungal activity against Candida albicans 15T measured at 72 hrs by broth dilution assay; assay type: functional; how it was run: as §1
[5] = system: Candida parapsilosis; assay: Ratio of MIC at 24 hrs to MIC at 48 hrs for Candida parapsilosis 64E; assay type: functional
How it was run: (§2)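 MICs by EUCAST broth microdilution, with the update for non-fermenting yeasts, incubated at 37 °C. Read at 24, 48 and 72 h as the lowest concentration preventing visible growth.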

[6] = Antifungal activity against Geotrichum silvicola measured at 24 hrs by broth dilution assay; assay type: functional; how it was run: as §1
[7] = system: Candida albicans; assay: Upregulation of orf19.6873.1 gene expression in Candida albicans SC5314 at 3 uM after 45 mins by microarray method relative to control; assay type: functional
How it was run: (§3)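 Log-phase cultures in liquid YEPD were exposed to 3 µM compound (final) for 15 or 45 min, with untreated controls sampled at the same times, in three biological replicates. Total RNA was extracted by glass-bead/phenol-chloroform disruption and integrity-checked. One-color Cy3-labelled cRNA (600 ng) was hybridized for 17 h at 65 °C to 8 × 15K arrays, and fold change was taken versus control.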

[8] = system: Candida albicans; assay: Upregulation of PDR16 gene expression in Candida albicans SC5314 at 3 uM after 45 mins by microarray method relative to control; assay type: functional
How it was run: (§4)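 Log-phase C. albicans SC5314 in liquid YEPD exposed to 3 µM final for 15 or 45 min; untreated controls taken at the same time points. Three biological replicates. RNA extracted by glass-bead/phenol-chloroform method and integrity checked. One-color Cy3-labeled cRNA (600 ng) hybridized 17 h at 65 °C to 8 × 15K arrays. Expression expressed as fold change versus control.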

[9] = system: Candida tropicalis; assay: Antifungal activity against Candida tropicalis 86E measured at 48 hrs by broth dilution assay; assay type: functional; how it was run: as §1
[10] = system: Candida albicans; assay: Antifungal activity against Candida albicans 15T up to 96 hrs by broth dilution assay; assay type: functional, organism-based
[11] = system: Cryptococcus neoformans; assay: Fungicidal activity against Cryptococcus neoformans at 40 uM measured at 72 hrs by time kill assay; assay type: functional, organism-based
[12] = system: Candida albicans; assay: Upregulation of orf19.1438 gene expression in Candida albicans SC5314 at 3 uM after 45 mins by microarray method relative to control; assay type: functional; how it was run: as §4
[13] = system: Magnusiomyces capitatus; assay: Antifungal activity against Geotrichum capitatum up to 96 hrs by broth dilution assay; assay type: functional
[14] = system: Candida albicans; assay: Upregulation of CDR2 gene expression in Candida albicans SC5314 at 3 uM after 15 to 45 mins by qRT-PCR method; assay type: functional, organism-based
How it was run: (§5)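 Log-phase C. albicans treated at 3 µM. RNA extracted with glass-bead disruption, then DNase-treated (10 µg per preparation). Target gene CT values were normalized to an endogenous reference. Fold change calculated as mean normalized expression of samples relative to a selected control.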

[15] = system: Nakaseomyces glabratus; assay: Antifungal activity against Candida glabrata 70 measured at 72 hrs by broth dilution assay; assay type: functional; settings: Nakaseomyces glabratus, 70, 72 h; how it was run: as §1
[16] = system: Candida albicans; assay: Antifungal activity against Candida albicans 53T measured at 48 hrs by broth dilution assay; assay type: functional; how it was run: as §1
[17] = system: Magnusiomyces capitatus; assay: Antifungal activity against Geotrichum capitatum measured at 24 hrs by broth dilution assay; assay type: functional; how it was run: as §1
[18] = system: Pichia kudriavzevii; assay: Ratio of MIC at 24 hrs to MIC at 48 hrs for Candida krusei ATCC 14243; assay type: functional; how it was run: as §2
[19] = system: Candida albicans; assay: Antifungal activity against Candida albicans 53T up to 96 hrs by broth dilution assay; assay type: functional, organism-based
[20] = system: Candida albicans; assay: Upregulation of orf19.1887 gene expression in Candida albicans SC5314 at 3 uM after 15 mins by microarray method relative to control; assay type: functional; how it was run: as §3
[21] = system: Candida albicans; assay: Upregulation of orf19.7336 gene expression in Candida albicans SC5314 at 3 uM after 45 mins by microarray method relative to control; assay type: functional; how it was run: as §3
[22] = system: Candida albicans; assay: Upregulation of orf19.3089 gene expression in Candida albicans SC5314 at 3 uM after 15 mins by microarray method relative to control; assay type: functional; how it was run: as §3
[23] = system: Candida albicans; assay: Upregulation of orf19.4531 gene expression in Candida albicans SC5314 at 3 uM after 45 mins by microarray method relative to control; assay type: functional; how it was run: as §3
[24] = system: Candida albicans; assay: Antifungal activity against Candida albicans 53T measured at 72 hrs by broth dilution assay; assay type: functional; how it was run: as §1
[25] = system: Pichia kudriavzevii; assay: Fungicidal activity against Candida krusei ATCC 14243 assessed as reduction in CFU at 80 uM measured at 24 hrs by time kill assay relative to control; assay type: functional; settings: ATCC 14243, 24 h
How it was run: (§6)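 EUCAST broth microdilution at 37 °C. From wells at MIC, 2×, 4× and 8× MIC, 10 µL aliquots were taken, serially 10-fold diluted in saline and plated on Sabouraud dextrose agar. Plates were incubated at 37 °C for 24/48 h, and 48 h for Cryptococcus and Geotrichum. Done in duplicate, detection limit 10 CFU/mL. A drop of at least 3 Log10 CFU/mL from the initial inoculum in 24 h counts as fungicidal; a smaller drop counts as fungistatic.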

[26] = system: Candida tropicalis; assay: Antifungal activity against Candida tropicalis 86E measured at 24 hrs by broth dilution assay; assay type: functional; how it was run: as §1
[27] = system: Pichia kudriavzevii; assay: Ratio of MIC at 24 hrs to MIC at 48 hrs for Candida krusei 193T; assay type: functional; how it was run: as §2
[28] = system: Candida parapsilosis; assay: Fungicidal activity against Candida parapsilosis 81E at 40 uM after 24 to 48 hrs by time kill assay; assay type: functional, organism-based; how it was run: as §6
[29] = system: Candida parapsilosis; assay: Antifungal activity against Candida parapsilosis 81E measured at 24 hrs by broth dilution assay; assay type: functional; settings: Lodderomyces parapsilosis; how it was run: as §1
[30] = system: Candida albicans; assay: Upregulation of CDR1 gene expression in Candida albicans SC5314 at 3 uM after 15 to 45 mins by qRT-PCR method; assay type: functional, organism-based; how it was run: as §5
[31] = system: Cryptococcus neoformans; assay: Antifungal activity against Cryptococcus neoformans measured at 24 hrs by broth dilution assay; assay type: functional, organism-based; how it was run: as §1
[32] = system: Candida albicans; assay: Upregulation of orf19.7336 gene expression in Candida albicans SC5314 at 3 uM after 15 mins by microarray method relative to control; assay type: functional; how it was run: as §3
[33] = Antifungal activity against Geotrichum silvicola measured at 72 hrs by broth dilution assay; assay type: functional; how it was run: as §1

C/C=C/CNC(=N)NCCCCCCCCN1CCCCCCCCNC(=N)NC1=O
MIC [1]: 40 µM (≈ 17.4 µg/mL)
Activity [2]: Active
MIC [3]: 80 µM (≈ 34.9 µg/mL)
MIC [4]: 5 µM (≈ 2.18 µg/mL)
Ratio [5]: 2
Activity [6]: Active
fold change (FC) [7]: 1.9
fold change (FC) [8]: 6.89
MIC [9]: 5 µM (≈ 2.18 µg/mL)
Activity [10]: Active
Activity [11]: Active
fold change (FC) [12]: 17.28
Activity [13]: Active
Activity [14]: Active
MIC [15]: > 80 µM
MIC [16]: 5 µM (≈ 2.18 µg/mL)
Activity [17]: Active
Ratio [18]: 8
Activity [19]: Active
fold change (FC) [20]: 2.19
fold change (FC) [21]: 3.49
fold change (FC) [22]: 2.39
fold change (FC) [23]: 21.54
MIC [24]: 5 µM (≈ 2.18 µg/mL)
inhibition at 80 µM [25]: 99.9%
MIC [26]: 2.5 µM (≈ 1.09 µg/mL)
Ratio [27]: 8
Activity [28]: Active
MIC [29]: 20 µM (≈ 8.71 µg/mL)
Activity [30]: Active
Activity [31]: Active
fold change (FC) [32]: 2.8
MIC [33]: 10 µM (≈ 4.36 µg/mL)
